These results are taken from ChEMBL document CHEMBL4840303, “Design, synthesis, biological evaluation and pharmacophore model analysis of novel tetrahydropyrrolo[3,4-c]pyrazol derivatives as potential TRKs inhibitors” (Eur J Med Chem, 2021).

Series [1] is described as follows: Clearance in human microsomes assessed as half life at 100 uM measured after 60 mins by LC-MS/MS analysis. The format is ADME, Liver, Microsome. In a few lines:
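Pooled human liver microsomes were diluted to 0.59 mg/mL (working solution) in 100 mM potassium phosphate buffer and pre-warmed at 37 °C. Compound was added from a 100 µM working solution, with NADPH cofactor prepared in 10 mM MgCl2. Incubation ran at 37 °C for 60 min. Aliquots were quenched at 5, 15, 30, 45 and 60 min. A control without NADPH was run in buffer. Samples were analysed by LC-MS/MS.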

Series [2] has as its system KM12. The series is described as follows: Cell cycle arrest in human KM12 cells assessed as accumulation of cells at G2 phase at 62.5 nM measured after 48 hrs by AnnexinV-FITC/PI staining based flowcytometry method relative to control. It is filed as functional.
Series [3] deals with KM12. The series can be described thus: Cell cycle arrest in human KM12 cells assessed as accumulation of cells at less G1 phase at 500 nM measured after 48 hrs by AnnexinV-FITC/PI staining based flowcytometry method relative to control. It is filed as functional.

The structures appear in SMILES notation.

Turning to `CN1CCN(c2ccc(C(=O)Nc3n[nH]c4c3CN(Cc3cc(F)cc(F)c3)C4(C)C)cc2)CC1`, the microsomal CLint at 100 µM in series [1] is 46.8 µL/min/mg. The values for the Activity in series [2] and in series [3] were 15.8% and 7.65%, respectively.
